The source made the active and inactive calls. No cut-off for these calls is given here.
Key:
[1] = target: T1, Polyunsaturated fatty acid 5-lipoxygenase (Rattus norvegicus, UniProt P12527); experiment: Inhibition of 5-lipoxygenase catalysis in rat basophilic leukemia (RBL) cells by measuring 5-HETE product formation; assay type: cell-based, RBL-1
T1 sequence (P12527 whole entry): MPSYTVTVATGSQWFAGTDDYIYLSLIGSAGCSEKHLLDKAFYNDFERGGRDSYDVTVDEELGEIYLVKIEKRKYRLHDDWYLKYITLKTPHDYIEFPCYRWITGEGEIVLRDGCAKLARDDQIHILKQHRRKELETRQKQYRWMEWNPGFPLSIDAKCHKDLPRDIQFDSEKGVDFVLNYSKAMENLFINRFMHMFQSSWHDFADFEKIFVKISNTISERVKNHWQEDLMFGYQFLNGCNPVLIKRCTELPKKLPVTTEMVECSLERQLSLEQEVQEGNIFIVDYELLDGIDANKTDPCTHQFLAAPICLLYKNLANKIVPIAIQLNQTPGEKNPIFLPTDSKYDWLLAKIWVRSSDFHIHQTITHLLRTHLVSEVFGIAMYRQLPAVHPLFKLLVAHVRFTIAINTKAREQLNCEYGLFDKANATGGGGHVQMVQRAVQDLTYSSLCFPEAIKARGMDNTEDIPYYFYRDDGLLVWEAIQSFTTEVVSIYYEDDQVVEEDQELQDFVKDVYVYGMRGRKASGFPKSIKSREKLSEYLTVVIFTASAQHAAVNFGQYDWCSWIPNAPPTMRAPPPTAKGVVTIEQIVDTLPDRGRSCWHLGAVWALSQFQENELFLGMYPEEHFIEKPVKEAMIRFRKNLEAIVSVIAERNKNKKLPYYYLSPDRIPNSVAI
Method in brief: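 Crude 20000g supernatant from sonicated rat basophilic leukemia cells used as 5-LO source; 5-HETE product formation measured.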

[2] = target: T2, Polyunsaturated fatty acid 5-lipoxygenase (Homo sapiens, UniProt P09917); experiment: In vitro 5-lipoxygenase inhibitory activity against calcium ionophore (A23187) induced LTB4 formation in human whole blood.
T2 sequence (P09917 whole entry): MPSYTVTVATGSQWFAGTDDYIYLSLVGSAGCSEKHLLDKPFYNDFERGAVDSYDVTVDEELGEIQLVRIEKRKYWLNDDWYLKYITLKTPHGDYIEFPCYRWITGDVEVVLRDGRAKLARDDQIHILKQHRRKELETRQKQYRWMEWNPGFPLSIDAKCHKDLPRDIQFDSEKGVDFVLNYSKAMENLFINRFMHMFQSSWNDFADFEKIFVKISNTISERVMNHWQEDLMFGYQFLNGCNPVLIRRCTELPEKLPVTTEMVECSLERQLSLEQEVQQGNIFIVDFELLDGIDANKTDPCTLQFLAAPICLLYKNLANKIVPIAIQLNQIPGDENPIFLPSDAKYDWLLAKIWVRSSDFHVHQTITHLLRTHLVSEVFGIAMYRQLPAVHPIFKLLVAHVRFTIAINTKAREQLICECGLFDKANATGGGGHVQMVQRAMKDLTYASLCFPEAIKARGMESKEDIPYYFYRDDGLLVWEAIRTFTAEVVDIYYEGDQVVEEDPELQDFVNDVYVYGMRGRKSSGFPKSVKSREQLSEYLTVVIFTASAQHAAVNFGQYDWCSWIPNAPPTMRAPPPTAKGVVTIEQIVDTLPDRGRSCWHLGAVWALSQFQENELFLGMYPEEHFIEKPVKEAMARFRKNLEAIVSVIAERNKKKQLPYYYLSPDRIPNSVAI

[3] = Plasma Tmax in rat (PO dose); assay type: ADME, organism-based
Method in brief: (§1)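 Rats dosed by oral gavage at 200 µmol/kg. Tail-vein blood drawn at about 1 h intervals; plasma analysed by HPLC. Mean of data from two animals.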

[4] = Plasma Cmax in rat (PO dose); assay type: ADME, organism-based; design: route oral; method in brief: as §1
Rattus norvegicus [5] = experiment: In vivo inhibition of rat anaphylaxis leukotriene formation from peritoneal fluids, 1 hr after an oral dose of 200 uM/Kg; Not significant; assay type: functional, organism-based
Method in brief: (§2)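 Rats given 200 µmol/kg orally 1 h before antibody-antigen challenge inducing peritoneal leukotriene biosynthesis; LTE4 in peritoneal fluid measured. Mean of eight rats; percent inhibition versus control group mean; significance by one-way ANOVA with Tukey's multiple comparison.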

Rattus norvegicus [6] = experiment: In vivo inhibition of rat anaphylaxis leukotriene formation from peritoneal fluids, 1 hr after an oral dose of 200 uM/Kg; assay type: functional; method in brief: as §2
Rattus norvegicus [7] = experiment: In vivo inhibition of rat anaphylaxis LTE4 leukotriene formation from peritoneal fluids, 1 hr after an oral dose of 200 uM/kg; assay type: functional; method in brief: as §2

IC50 [1] [µM]	IC50 [2] [µM]	Tmax [3] [h]	Cmax [4] [µM]	SMILES	ED50 (Rattus norvegicus [5])	ED50 (Rattus norvegicus [6]) [mg/kg]	Inhibition (Rattus norvegicus [7]) [%]
5.5	7.1	1	85	COc1cccc(N2CC(C)NC(=O)N2)n1 (configuration not stated)			
	2.6			O=C1NC(Oc2ccccc2)CN(c2ccccc2)N1 (configuration not stated)	inactive		
49		2	62	O=C1NCCN(c2cccc([N+](=O)[O-])c2)N1			
	2	1.1	98	Cc1cccc(N2CCNC(=O)N2)c1		18	
2.8	5.5	4	1	CC1CN(c2cccc(-c3cccs3)c2)NC(=O)N1 (configuration not stated)			
	2.2	1	26	CSc1cccc(N2CCNC(=O)N2)c1			73
9.1	3			O=C1NCCN(c2cccc(F)n2)N1			
	2.6			O=C1NC(Oc2ccc(F)cc2)CN(c2ccccc2)N1 (configuration not stated)	inactive		
5.3	2.1	2	59	O=C1NCCN(c2cccc(Cl)c2)N1		18	
3.8	1.7	1	125	Cc1cccc(N2CC(C)NC(=O)N2)n1 (configuration not stated)			
32				O=C1NCCN(c2cccnc2)N1			
		4.2	35	O=C1NCCN(c2cccc(Br)c2)N1			46
22				CON1C(=O)NN(c2ccccc2)CC1C (configuration not stated)			
32		2	123	O=C1NCCN(c2nc3ccccc3s2)N1			
	3.8	1.2	59	CCC1CN(c2ccccc2)NC(=O)N1 (configuration not stated)		24	
3.5	4.6	1	79	O=C1NCCN(c2cccc(Br)n2)N1		41	
6	> 50			O=C1NCCN(c2cccc(-c3ccccn3)n2)N1			
6.3	1.8	7.2	70.2	CC1CN(c2cccc(F)c2)NC(=O)N1 (configuration not stated)			60
	3.6			CC1CN(c2cccc(Cl)c2)NC(=O)N1O (configuration not stated)			
5.5	7.9	1	99	Cc1cccc(N2CCNC(=O)N2)n1		17	

IC50 [1] [µM]	IC50 [2] [µM]	Tmax [3] [h]	Cmax [4] [µM]	SMILES	ED50 (Rattus norvegicus [5])	ED50 (Rattus norvegicus [6]) [mg/kg]	Inhibition (Rattus norvegicus [7]) [%]
6.8	20	2	48	CC(C)C1CN(c2ccccc2)NC(=O)N1 (configuration not stated)		59	
	8.6	1	184	O=C1NCCN(c2ccccn2)N1		8	
2.6	5.2	7.2	26	CC1CN(c2cccc(Br)c2)NC(=O)N1 (configuration not stated)			54
32		1	58	O=C1NCCN(c2cnc3ccccc3c2)N1			
32				O=C1NCCN(c2nc3ccccc3o2)N1			
6.6	6			CC1CN(c2cccc(F)n2)NC(=O)N1 (configuration not stated)			
3.5	1.6	2	48	CC1CN(c2cccc(Cl)n2)NC(=O)N1 (configuration not stated)	inactive		
1.3		2.2	44	Cc1cccc(N2CC(C)NC(=O)N2)c1 (configuration not stated)			43
5.6	4.8	2	122	O=C1NCCN(c2cccc(Cl)n2)N1		16	
386		2.1	78	Cc1ccccc1N1CCNC(=O)N1	inactive		
11	5.8	2	141	CC1CN(c2ccccc2)NC(=O)N1 (configuration not stated)		13	
14	24			COCCOCC1CN(c2ccccc2)NC(=O)N1 (configuration not stated)			
30				O=C1NCCN(c2cccc(-c3ccncc3)c2)N1			
47		1.2	72	COc1cccc(N2CCNC(=O)N2)c1			44
		4.1	24	O=C1NCCN(c2cccc(C(F)(F)F)c2)N1			40
300		1.1	105	Cc1ccc(N2CCNC(=O)N2)cc1			
4.8	8.4	1	7	CC1CN(c2cccc(-c3ccco3)c2)NC(=O)N1 (configuration not stated)	inactive		
32				CN1CCN(c2ccccc2)NC1=O			
		4	20	Cc1cc(C)cc(N2CCNC(=O)N2)c1			46
8.4	4.8			Cc1cccc(N2CC(C)N(O)C(=O)N2)c1 (configuration not stated)			

IC50 [1] [µM]	IC50 [2] [µM]	Tmax [3] [h]	Cmax [4] [µM]	SMILES	ED50 (Rattus norvegicus [5])	ED50 (Rattus norvegicus [6]) [mg/kg]	Inhibition (Rattus norvegicus [7]) [%]
32				O=C1NCCN(c2cccc(O)c2)N1			
6.8		2.2	20	CC1(C)CN(c2ccccc2)NC(=O)N1	inactive		
8.2	37			O=C1NCCN(c2cccc(-c3cccs3)n2)N1			
4.9	5.3	1	2	O=C1NCCN(c2cccc(-c3ccsc3)c2)N1			
2.1	8.8	1	3	O=C1NCCN(c2cccc(-c3cccs3)c2)N1			
	3.1	2	21	CC1CN(c2cccc(Br)n2)NC(=O)N1 (configuration not stated)			57
178		1.1	95	Nc1cccc(N2CCNC(=O)N2)c1			
32				O=C1NCCN(c2ccncc2)N1			
32				CCN1CCN(c2ccccc2)NC1=O			
30				O=C1NCCN(c2cccc(-c3ccccn3)c2)N1			
		1.1	32	CCc1cccc(N2CCNC(=O)N2)c1		24	
		1	108	O=C1NCCN(c2cccc(F)c2)N1			38
8.9	4.6	2	64	O=C1NCCN(c2cc(F)cc(F)c2)N1			59
32		4	85	O=C1NCCN(c2ccnc3cc(Cl)ccc23)N1			
2.7	2.7	4	31	CC1CN(c2cccc(Cl)c2)NC(=O)N1 (configuration not stated)			40
6	13			CC1CN(c2ccccc2)NC(=O)N1O (configuration not stated)			
9.5	3.5	1	101	COc1cccc(N2CCNC(=O)N2)n1			26
1.1	0.2	1	2.5	O=C1NCCN(c2cccc(OCc3ccccc3)c2)N1			14
8.3				O=C1NN(c2ccccc2)CCN1Cc1ccccc1			
1.5		1	8	CCCCC1CN(c2ccccc2)NC(=O)N1 (configuration not stated)			42
